Active and inactive are the calls of the source. The rule behind the calls is not given here.
Experiments:
[1] = molecular target: T1, Topoisomerase I (Bos taurus) (UniProt Q2HPH0); assay: Inhibition of calf thymus topoisomerase 1-mediated relaxation of supercoiled pBR322 at 10 uM after 15 mins using ethidium bromide staining by UV transilluminator analysis
T1 sequence (whole entry): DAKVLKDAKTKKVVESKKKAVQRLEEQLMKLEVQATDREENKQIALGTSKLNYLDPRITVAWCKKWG
How it was run: (§1)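 Topo I with DNA was reacted with compound at 37 °C for 15 min. Reactions were stopped with SDS (0.5% final), then 6× loading buffer (0.1 mM EDTA, 7% glycerol, 0.01% xylene cyanol FF, 0.01% bromophenol blue) was added. Products were separated by gel. Compound concentrations were 1, 10 and 50 µM, and a topo I plus DNA sample without drug served as reference.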

[2] = molecular target: T1, Topoisomerase I (Bos taurus); assay: Inhibition of calf thymus topoisomerase 1-mediated relaxation of supercoiled pBR322 assessed as increase in cleavable complex level after 15 mins using ethidium bromide staining by UV transilluminator analysis; how it was run: as §1
A549 = assay: Cytotoxicity against human A549 cells after 3 days by MTT assay; assay type: functional, cell-based; settings: A549, 72 h
How it was run: (§2)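 After 3 days, MTT (5 mg/mL solution) was added and plates incubated a further 4 h. Formazan was dissolved in DMSO and absorbance read at 570 nm. Survival expressed as percentage of untreated control wells.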

MDA-MB-435 = assay: Cytotoxicity against human MDA-MB-435 cells after 3 days by MTT assay; assay type: functional, cell-based; settings: MDA-MB-435, 72 h; how it was run: as §2
HCT-116 = assay: Cytotoxicity against human HCT116 cells after 3 days by MTT assay; assay type: functional, cell-based; settings: HCT-116, 72 h; how it was run: as §2
[3] = molecular target: T1, Topoisomerase I (Bos taurus); assay: Inhibition of calf thymus topoisomerase 1-mediated relaxation of supercoiled pBR322 assessed as formation of nicked DNA at 1 to 50 uM after 15 mins using ethidium bromide staining by UV transilluminator; how it was run: as §1

SMILES	inhibition [1]	inhibition [2]	IC50 (A549) [nM]	IC50 (MDA-MB-435) [nM]	IC50 (HCT-116) [nM]	topoisomerase I inhibition (qualitative call) [1]	inhibition [3]
CC[C@@]1(O)C(=O)OCc2c1cc1n(c2=O)Cc2cc3ccccc3nc2-1	Active	Dose-dependent effect	–	–	–	–	–
CCC1(O)CC(=O)OCc2c1cc1n(c2=O)Cc2c-1nc1ccc(OC)cc1c2C1CCCC1 (racemic)	–	–	730	41.5	71.4	Active	–
CCC1(O)CC(=O)OCc2c1cc1n(c2=O)Cc2c-1nc1ccc(OC)cc1c2C1CCCCC1 (racemic)	–	–	657	76.1	118	–	–
CCC1(O)CC(=O)OCc2c1cc1n(c2=O)Cc2c-1nc1ccc(OC)cc1c2C(=O)C1CC1 (racemic)	–	–	2480	48.2	5.93	–	–
CCC1(O)CC(=O)OCc2c1cc1n(c2=O)Cc2c-1nc1ccc(OC)cc1c2C(=O)C1CCCC1 (racemic)	–	Dose-dependent effect	430	< 1	2.17	Active	Active
CCC1(O)CC(=O)OCc2c1cc1n(c2=O)Cc2c-1nc1ccc(OC)cc1c2C(=O)C1CCCCC1 (racemic)	–	–	669	< 1	446	–	–
CCC(=O)c1c2c(nc3ccc(OC)cc13)-c1cc3c(c(=O)n1C2)COC(=O)CC3(O)CC (racemic)	–	–	8960	63.3	56	–	–
CCCC(=O)c1c2c(nc3ccc(OC)cc13)-c1cc3c(c(=O)n1C2)COC(=O)CC3(O)CC (racemic)	–	–	14100	198	268	–	–
CCCCC(=O)c1c2c(nc3ccc(OC)cc13)-c1cc3c(c(=O)n1C2)COC(=O)CC3(O)CC (racemic)	–	–	7030	198	277	–	–
CCCCCCC(=O)c1c2c(nc3ccc(OC)cc13)-c1cc3c(c(=O)n1C2)COC(=O)CC3(O)CC (racemic)	–	–	478	133	317	Active	–
CCC1(O)CC(=O)OCc2c1cc1n(c2=O)Cc2c-1nc1ccc(OC)cc1c2C(=O)C(C)C (racemic)	–	–	2270	21.6	404	–	–
CCC1(O)CC(=O)OCc2c1cc1n(c2=O)Cc2c-1nc1ccc(OC)cc1c2C(=O)c1ccco1 (racemic)	–	Dose-dependent effect	< 1	2.18	294	Active	Active
CCC1(O)CC(=O)OCc2c1cc1n(c2=O)Cc2c-1nc1ccc(OC)cc1c2C(=O)c1cccs1 (racemic)	–	–	607	1610	2190	Active	–
CCC1(O)CC(=O)OCc2c1cc1n(c2=O)Cc2c-1nc1ccc(OC)cc1c2C(=O)c1ccccc1 (racemic)	–	–	1770	2210	2940	–	–
CCC1(O)CC(=O)OCc2c1cc1n(c2=O)Cc2c-1nc1ccc(OC)cc1c2C(=O)c1ccc(Cl)cc1 (racemic)	–	–	665	2090	3020	–	–
CCC1(O)CC(=O)OCc2c1cc1n(c2=O)Cc2c-1nc1ccc(OC)cc1c2C(=O)c1ccc(F)cc1 (racemic)	–	–	7790	15900	13100	–	–
CCC1(O)CC(=O)OCc2c1cc1n(c2=O)Cc2c-1nc1ccc(OC)cc1c2C(=O)c1ccc(C)cc1 (racemic)	–	–	3390	7170	8170	–	–
CCC1(O)CC(=O)OCc2c1cc1n(c2=O)Cc2c-1nc1ccc(OC)cc1c2C(=O)c1ccc(C(F)(F)F)cc1 (racemic)	–	–	625	1480	1910	Active	–
CCC1(O)CC(=O)OCc2c1cc1n(c2=O)Cc2c-1nc1ccc(OC)cc1c2C(=O)c1ccc(OC)cc1 (racemic)	–	–	9250	16300	2070	–	–
CCC1(O)CC(=O)OCc2c1cc1n(c2=O)Cc2c-1nc1ccc(OC)cc1c2C(=O)c1cc(C)cc(C)c1 (racemic)	–	–	48000	> 100000	26300	–	–
CCC1(O)CC(=O)OCc2c1cc1n(c2=O)Cc2c-1nc1ccc(OC)cc1c2C(=O)c1ccc2ccccc2c1 (racemic)	–	–	> 100000	> 100000	22800	–	–
CC[C@@]1(O)C(=O)OCc2c1cc1n(c2=O)Cc2cc3c(CN(C)C)c(O)ccc3nc2-1 [TOPOTECAN]	–	–	3160	448	1100	–	–
